Assay results published in ChEMBL document CHEMBL1926569, “Novel (E)-1-(4-methyl-2-(alkylamino)thiazol-5-yl)-3-arylprop-2-en-1-ones as potent antimicrobial agents” (2011).
In brackets after ≈: the same amount, converted by molar mass.

Tests used:
Staphylococcus aureus [1] = assay: Antibacterial activity against Staphylococcus aureus ATCC 6538 after 24 hrs by microdilution method; format: functional; settings: ATCC 6538, 24 h
Outline: (§1)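 Broth microdilution in 96-well plates. Bacterial suspensions were adjusted in sterile saline to 1.0 × 10⁵ CFU/ml, prepared daily and kept at 4 °C. Compound was added to LB broth with 1.0 × 10⁴ CFU per well and shaken at 160 rpm for 24 h at […] (so in the source). MIC is the lowest concentration with no visible growth under a binocular microscope. OD655 was also read. Duplicate, repeated three times.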

Bacillus cereus [2] = assay: Antibacterial activity against clinical isolate of Bacillus cereus after 24 hrs by microdilution method; format: functional; outline: as §1
Micrococcus flavus [3] = assay: Antibacterial activity against Micrococcus flavus ATCC 10240 after 24 hrs by microdilution method; format: functional; settings: ATCC 10240, 24 h; outline: as §1
Listeria monocytogenes [4] = assay: Antibacterial activity against Listeria monocytogenes NCTC 7973 after 24 hrs by microdilution method; format: functional; settings: NCTC 7973, 24 h; outline: as §1
Pseudomonas aeruginosa [5] = assay: Antibacterial activity against Pseudomonas aeruginosa ATCC 27853 after 24 hrs by microdilution method; format: functional; settings: ATCC 27853, 24 h; outline: as §1
Salmonella typhimurium [6] = assay: Antibacterial activity against Salmonella Typhimurium ATCC 13311 after 24 hrs by microdilution method; format: functional, Salmonella enterica subsp. enterica serovar Typhimurium; settings: Salmonella enterica, ATCC 13311, 24 h; outline: as §1
Escherichia coli [7] = assay: Antibacterial activity against Escherichia coli ATCC 35210 after 24 hrs by microdilution method; format: functional; settings: ATCC 35210, 24 h; outline: as §1
Enterococcus faecalis [8] = assay: Antibacterial activity against Enterococcus faecalis isolated from human after 24 hrs by microdilution method; format: functional; outline: as §1
Staphylococcus aureus [9] = assay: Antibacterial activity against Staphylococcus aureus ATCC 6538 incubated for 24 hrs followed by serial sub-cultivation for 24 hrs by microdilution method; format: functional; settings: ATCC 6538, 24 h
Outline: (§2)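 MBC: after the 24 h LB broth microdilution (1.0 × 10⁴ CFU per well, 160 rpm), wells were serially sub-cultured into fresh broth plates and incubated a further 24 h. MBC is the lowest concentration with no visible growth, taken as 99.5% killing of the original inoculum. Duplicate, repeated three times.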

Bacillus cereus [10] = assay: Antibacterial activity against clinical isolate of Bacillus cereus incubated for 24 hrs followed by serial sub-cultivation for 24 hrs by microdilution; format: functional; outline: as §2
Micrococcus flavus [11] = assay: Antibacterial activity against Micrococcus flavus ATCC 10240 incubated for 24 hrs followed by serial sub-cultivation for 24 hrs by microdilution; format: functional; settings: ATCC 10240, 24 h; outline: as §2
Listeria monocytogenes [12] = assay: Antibacterial activity against Listeria monocytogenes NCTC 7973 incubated for 24 hrs followed by serial sub-cultivation for 24 hrs by microdilution; format: functional; settings: NCTC 7973, 24 h; outline: as §2
Pseudomonas aeruginosa [13] = assay: Antibacterial activity against Pseudomonas aeruginosa ATCC 27853 incubated for 24 hrs followed by serial sub-cultivation for 24 hrs by microdilution; format: functional; settings: ATCC 27853, 24 h; outline: as §2
Salmonella typhimurium [14] = assay: Antibacterial activity against Salmonella Typhimurium ATCC 13311 incubated for 24 hrs followed by serial sub-cultivation for 24 hrs by microdilution; format: functional, Salmonella enterica subsp. enterica serovar Typhimurium; settings: Salmonella enterica, ATCC 13311, 24 h; outline: as §2
Escherichia coli [15] = assay: Antibacterial activity against Escherichia coli ATCC 35210 incubated for 24 hrs followed by serial sub-cultivation for 24 hrs by microdilution; format: functional; settings: ATCC 35210, 24 h; outline: as §2
Enterococcus faecalis [16] = assay: Antibacterial activity against Enterococcus faecalis isolated from human incubated for 24 hrs followed by serial sub-cultivation for 24 hrs by microdilution; format: functional; outline: as §2
Aspergillus ochraceus [17] = assay: Antifungal activity against Aspergillus ochraceus ATCC 12066 after 72 hrs by serial dilution technique; format: functional; settings: ATCC 12066, 72 h
Outline: (§3)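 Modified microdilution in 96-well plates. Fungi were kept on malt agar at 4 °C. Spores were washed off in sterile 0.85% saline with 0.1% Tween 80. Compounds were dissolved at 1 mg/ml in 5% DMSO with 0.1% Tween 80 and added to malt broth with inoculum. Plates were shaken at 160 rpm for 72 h at 28 °C. Duplicate, repeated three times.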

Aspergillus niger [18] = assay: Antifungal activity against Aspergillus niger ATCC 6275 after 72 hrs by serial dilution technique; format: functional; settings: ATCC 6275, 72 h; outline: as §3
Aspergillus flavus [19] = assay: Antifungal activity against Aspergillus flavus ATCC 9643 after 72 hrs by serial dilution technique; format: functional; settings: ATCC 9643, 72 h; outline: as §3
Talaromyces funiculosus [20] = assay: Antifungal activity against Penicillium funiculosum ATCC 36839 after 72 hrs by serial dilution technique; format: functional; settings: ATCC 36839, 72 h; outline: as §3
Penicillium ochrochloron [21] = assay: Antifungal activity against Penicillium ochrochloron ATCC 9112 after 72 hrs by serial dilution technique; format: functional; settings: ATCC 9112, 72 h; outline: as §3
Trichoderma viride [22] = assay: Antifungal activity against Trichoderma viride IAM 5061 after 72 hrs by serial dilution technique; format: functional; settings: IAM 5061, 72 h; outline: as §3
Candida albicans [23] = assay: Antifungal activity against Candida albicans isolated from human after 72 hrs by serial dilution technique; format: functional; outline: as §3
Aspergillus ochraceus [24] = assay: Antifungal activity against Aspergillus ochraceus ATCC 12066 incubated for 72 hrs followed by serial sub-cultivation for 72 hrs by serial dilution technique; format: functional; settings: ATCC 12066, 72 h
Outline: (§4)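 MFC: material from 72 h malt broth microdilution wells was serially sub-cultured into fresh broth plates and incubated a further 72 h at 28 °C. Fungicidal concentration is taken from growth after sub-culture. Duplicate, repeated three times.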

Aspergillus fumigatus [25] = assay: Antifungal activity against Aspergillus fumigatus isolated from human incubated for 72 hrs followed by serial sub-cultivation for 72 hrs by serial dilution technique; format: functional; outline: as §4
Aspergillus niger [26] = assay: Antifungal activity against Aspergillus niger ATCC 6275 incubated for 72 hrs followed by serial sub-cultivation for 72 hrs by serial dilution technique; format: functional; settings: ATCC 6275, 72 h; outline: as §4
Aspergillus flavus [27] = assay: Antifungal activity against Aspergillus flavus ATCC 9643 incubated for 72 hrs followed by serial sub-cultivation for 72 hrs by serial dilution technique; format: functional; settings: ATCC 9643, 72 h; outline: as §4
Talaromyces funiculosus [28] = assay: Antifungal activity against Penicillium funiculosum ATCC 36839 incubated for 72 hrs followed by serial sub-cultivation for 72 hrs by serial dilution technique; format: functional; settings: ATCC 36839, 72 h; outline: as §4
Penicillium ochrochloron [29] = assay: Antifungal activity against Penicillium ochrochloron ATCC 9112 incubated for 72 hrs followed by serial sub-cultivation for 72 hrs by serial dilution technique; format: functional; settings: ATCC 9112, 72 h; outline: as §4
Trichoderma viride [30] = assay: Antifungal activity against Trichoderma viride IAM 5061 incubated for 72 hrs followed by serial sub-cultivation for 72 hrs by serial dilution technique; format: functional; settings: IAM 5061, 72 h; outline: as §4
Candida albicans [31] = assay: Antifungal activity against Candida albicans isolated from human incubated for 72 hrs followed by serial sub-cultivation for 72 hrs by serial dilution technique; format: functional; outline: as §4
Pseudomonas aeruginosa [32] = assay: Ratio of ampicillin MIC to compound MIC for Pseudomonas aeruginosa ATCC 27853; format: functional
Aspergillus ochraceus [33] = assay: Ratio of bifonazole to compound for Aspergillus ochraceus ATCC 12066; format: functional
Aspergillus niger [34] = assay: Ratio of bifonazole to compound for Aspergillus niger ATCC 6275; format: functional
Talaromyces funiculosus [35] = assay: Ratio of bifonazole to compound for Penicillium funiculosum ATCC 36839; format: functional
Penicillium ochrochloron [36] = assay: Ratio of bifonazole to compound for Penicillium ochrochloron ATCC 9112; format: functional
Trichoderma viride [37] = assay: Ratio of bifonazole to compound for Trichoderma viride IAM 5061; format: functional
Candida albicans [38] = assay: Ratio of bifonazole to compound for Candida albicans isolated from human; format: functional
Aspergillus ochraceus [39] = assay: Ratio of ketoconazole to compound for Aspergillus ochraceus ATCC 12066; format: functional
Aspergillus fumigatus [40] = assay: Ratio of ketoconazole to compound for Aspergillus fumigatus isolated from human; format: functional
Penicillium ochrochloron [41] = assay: Ratio of ketoconazole to compound for Penicillium ochrochloron ATCC 9112; format: functional
Candida albicans [42] = assay: Ratio of ketoconazole to compound for Candida albicans isolated from human; format: functional
Aspergillus ochraceus [43] = assay: Antifungal activity against Aspergillus ochraceus after 72 hrs by serial dilution technique

MIC (Staphylococcus aureus [1]): 73.5 µM (≈ 20 µg/mL)
MIC (Bacillus cereus [2]): 73.5 µM (≈ 20 µg/mL)
MIC (Micrococcus flavus [3]): 73.5 µM (≈ 20 µg/mL)
MIC (Listeria monocytogenes [4]): 110 µM (≈ 30 µg/mL)
MIC (Pseudomonas aeruginosa [5]): 73.5 µM (≈ 20 µg/mL)
MIC (Salmonella typhimurium [6]): 73.5 µM (≈ 20 µg/mL)
MIC (Escherichia coli [7]): 55.1 µM (≈ 15 µg/mL)
MIC (Enterococcus faecalis [8]): 55.1 µM (≈ 15 µg/mL)
MIC (Aspergillus ochraceus [17]): 36.8 µM (≈ 10 µg/mL)
MIC (Aspergillus niger [18]): 37.8 µM (≈ 10.3 µg/mL)
MIC (Aspergillus flavus [19]): 36.8 µM (≈ 10 µg/mL)
MIC (Talaromyces funiculosus [20]): 36.8 µM (≈ 10 µg/mL)
MIC (Penicillium ochrochloron [21]): 36.8 µM (≈ 10 µg/mL)
MIC (Trichoderma viride [22]): 36.8 µM (≈ 10 µg/mL)
MIC (Candida albicans [23]): 55.1 µM (≈ 15 µg/mL)
MIC (Aspergillus ochraceus [43]): 36.8 µM (≈ 10 µg/mL)
Compound: CNc1nc(C)c(C(=O)/C=C/c2cccc(C)c2)s1
MBC (Staphylococcus aureus [9]): 110 µM (≈ 30 µg/mL)
MBC (Bacillus cereus [10]): 91.9 µM (≈ 25 µg/mL)
MBC (Micrococcus flavus [11]): 91.9 µM (≈ 25 µg/mL)
MBC (Listeria monocytogenes [12]): 110 µM (≈ 30 µg/mL)
MBC (Pseudomonas aeruginosa [13]): 91.9 µM (≈ 25 µg/mL)
MBC (Salmonella typhimurium [14]): 91.9 µM (≈ 25 µg/mL)
MBC (Escherichia coli [15]): 73.5 µM (≈ 20 µg/mL)
MBC (Enterococcus faecalis [16]): 73.5 µM (≈ 20 µg/mL)
MFC (Aspergillus ochraceus [24]): 73.5 µM (≈ 20 µg/mL)
MFC (Aspergillus fumigatus [25]): 73.5 µM (≈ 20 µg/mL)
MFC (Aspergillus niger [26]): 73.5 µM (≈ 20 µg/mL)
MFC (Aspergillus flavus [27]): 91.9 µM (≈ 25 µg/mL)
MFC (Talaromyces funiculosus [28]): 73.5 µM (≈ 20 µg/mL)
MFC (Penicillium ochrochloron [29]): 73.5 µM (≈ 20 µg/mL)
MFC (Trichoderma viride [30]): 73.5 µM (≈ 20 µg/mL)
MFC (Candida albicans [31]): 73.5 µM (≈ 20 µg/mL)
Ratio (Pseudomonas aeruginosa [32]): 10
Ratio (Aspergillus ochraceus [33]): 10
Ratio (Aspergillus niger [34]): 10
Ratio (Talaromyces funiculosus [35]): 10
Ratio (Penicillium ochrochloron [36]): 10
Ratio (Trichoderma viride [37]): 10
Ratio (Candida albicans [38]): 10
Ratio (Aspergillus ochraceus [39]): 10
Ratio (Aspergillus fumigatus [40]): 10
Ratio (Penicillium ochrochloron [41]): 10
Ratio (Candida albicans [42]): 10
